The source of these data is ChEMBL document CHEMBL2029264, “Indole-based fibrates as potential hypolipidemic and antiobesity agents” (J Med Chem, 2012).

Activity calls are given as the source filed them. No cut-off for these calls is given here.

Data set [1] relates to Rattus norvegicus. Briefly: Toxicity in HFD-induced hyperlipidemic Charles Foster rat at 100 mg/kg/day, po administered for 4 weeks by autopsy analysis. It is filed as organism-based. Also noted: route oral. The note with it: in vivo, 672 h. In a few lines: (§1)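 Male Charles Foster rats (200−225 g) were fed a high-fat diet for 4 weeks, then dosed at 100 mg/kg/d alongside the same diet for 4 more weeks. Survival was monitored. After an overnight fast, blood was drawn and the animals were sacrificed. Macroscopic inspection and autopsy were then performed, with n = 6 per group.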

For data set [2], the system named is Rattus norvegicus. Briefly: Antiobesity activity in HFD-induced hyperlipidemic Charles Foster rat assessed as decrease in perirenal fat-pad at 100 mg/kg, po administered for 4 weeks. It is filed as functional, organism-based. Also noted: dose 100 mg/kg. A digest of the protocol:
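Adult male Charles Foster rats given high-fat or normal diet 4 weeks, then diet plus vehicle or daily dosing 4 more weeks, sacrificed at week 8. Body weight gain, food intake, food efficiency ratio (weight gain/food intake over the period), and mesenteric, gonadal, inguinal and perirenal fat-pad weights recorded; mean ± SD, n = 6.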

Data set [3] has as its system Rattus norvegicus. Briefly: Toxicity in HFD-induced hyperlipidemic Charles Foster rat at 100 mg/kg/day, po administered for 4 weeks by macroscopic analysis. Further details: route oral. The note with it: in vivo, 672 h. It is filed as organism-based. A digest of the protocol:
as §1

Data set [4] concerns Rattus norvegicus. Briefly: Antihyperlipidemic activity in HFD-induced hyperlipidemic Charles Foster rat assessed as increase in serum LCAT enzyme level at 100 mg/kg, po administered for 4 weeks relative to control. The class given is functional. A digest of the protocol: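 Male Charles Foster rats (200−225 g): high-fat diet 4 weeks, then diet plus daily dosing 4 weeks. Overnight fast, retro-orbital blood in EDTA (3 mg/mL blood), centrifuged to serum. TC, PL, TG in mg/dL; LCAT as nmol cholesterol released/h/L plasma. Mean ± SD; dosed groups compared with high-fat group, P by significance levels.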

The subject of data set [5] is Rattus norvegicus. The experiment in a line: Antihyperlipidemic activity in po dosed Triton WR-1339-induced hyperlipidemic rat assessed as increase in PHLA. It is filed as functional, organism-based. In a few lines: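 Triton WR-1339 given to rats to induce hyperlipidemia; oral dosing. Plasma TC, PL, TG in mg/dL; PHLA as […]/h/mL plasma. Mean ± SD of six rats; Triton group compared with control, Triton plus dosed group compared with Triton group.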

Turning to `CCOC(=O)C(C)Oc1ccc(C(c2cn(CC)c3ccccc23)c2cn(CC)c3ccccc23)cc1` (stereo not drawn), the Activity entry was “Non-toxic” in the data set on Rattus norvegicus [1], “Non-toxic” in the data set on Rattus norvegicus [3], 32% in the data set with Rattus norvegicus [4] and “Dose-dependent effect” in the data set with Rattus norvegicus [5]. In addition, the result in the data set on Rattus norvegicus [2] was Active.
Regarding `CCOC(=O)CCCOc1ccc(C(c2cn(C)c3ccccc23)c2cn(C)c3ccccc23)cc1`, the outcome with Rattus norvegicus [2] was Active. The Activity is 29% with Rattus norvegicus [4] and “Dose-dependent effect” in the data set with Rattus norvegicus [5].
